Screens as filed in PubChem.
This excerpt belongs to a sample that is enriched for hits.
Beta2AR agonist = human beta-2 adrenergic receptor agonism by FAP; Am2.2-beta2AR cells, FAP receptor internalization, flow cytometry; P07550; actives 0.43% (n = 340,000); response, % (test concentration not listed); AID 504454;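 active means response above a set limit, near 3 SD of response in nonfluorescent compounds, cut at about 42% in these data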
Target sequence (P07550 whole entry, looked up): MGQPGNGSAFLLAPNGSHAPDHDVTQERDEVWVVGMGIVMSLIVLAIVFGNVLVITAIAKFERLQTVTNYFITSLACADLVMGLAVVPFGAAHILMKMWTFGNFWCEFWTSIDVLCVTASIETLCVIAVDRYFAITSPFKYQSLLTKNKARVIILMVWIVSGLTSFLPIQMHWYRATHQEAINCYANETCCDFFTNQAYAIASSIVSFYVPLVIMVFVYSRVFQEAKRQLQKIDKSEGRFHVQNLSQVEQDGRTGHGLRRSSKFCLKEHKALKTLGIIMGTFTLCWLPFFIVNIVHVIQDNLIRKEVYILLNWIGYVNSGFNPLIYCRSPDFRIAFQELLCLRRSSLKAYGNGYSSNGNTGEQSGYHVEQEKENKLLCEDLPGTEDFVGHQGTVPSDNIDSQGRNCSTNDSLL
UPR XBP1 act = adaptive UPR (XBP1) activation. AID 463104. activation, % at 20 µM. CHO-XBP1 luciferase reporter, IRE1-XBP1 UPR activation, luminescence; percent of tunicamycin response, DMSO as zero. actives 0.33% (n = 330,000);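 active means versus positive control, 20 µM dose yields 30% or more activation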
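Assay system: CHO-XBP1 luciferase reporter cells; Schedule: 6 h treatment, 37 °C; Detection: glow luminescence from Steady-Glo reagent; Benchmarks: high control tunicamycin 10 µg/mL final, low control DMSO vehicle only.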
CHOP inhibitor = inhibitors of CHOP induction in ER stress response | CHO-K1 CHOP-promoter luciferase, tunicamycin-induced, 15-18 h | inhibition, % at 10 µM | actives 3.8% (n = 220,000);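 active means compounds that reduced the stress-induced luciferase reporter signal by more than about 70% of percent inhibition, limit read from the data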
CHOP UPR activ = apoptotic UPR (CHOP) activation; actives 0.34% (n = 330,000); activation, % at 10 µM; CHO-CHOP luciferase reporter, luminescence; percent of tunicamycin response over DMSO baseline; AID 449763;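 active means at 10 µM dose, activation of 40% or more, normalized to positive control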
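Material: CHO-CHOP cells, stable luciferase reporter of PERK-eIF2a-CHOP signalling; quantity: 500 reporter cells seeded per well; buffer or medium: F12 medium containing 10% fetal bovine serum; compound: one dose, 10 µM in 0.5% DMSO; incubation: 6 h compound treatment, 37 °C; measured by: Steady-Glo luciferase luminescence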
VLA-4 inh = inhibition in a human VLA-4 binding assay; inhibition, % (about 7 µM as worked out from the volumes in the protocol); P13612; VLA-4 expressing cells, ligand binding flow cytometry; actives 0.2% (n = 330,000); in the data active means inhibition above about 50%
Of the large screens only hits and unclear results are named; the others gave an inactive call; ! = not confirmed by another sample.

COCCSc1nc(N)c2c3c(sc2n1)CN(C)CC3	none
CCN(CC(=O)Nc1c(F)cccc1F)C(=O)c1ccc(NC(=O)CC2SC(N3CCCC3)=NC2=O)cc1 (centres undefined)	none (no result: CHOP inhibitor)
CC(N)=Nc1ccc([N+](=O)[O-])cc1	none
FC(F)(F)c1cccc(N2CCN(c3ccc4nnc(-c5ccccc5)n4n3)CC2)c1	CHOP inhibitor 85
CCN(CCNC(=O)C1CCN(Cc2nc(-c3cccc(Cl)c3)oc2C)CC1)c1ccccc1	CHOP inhibitor 95
Cc1cc(S(=O)(=O)N2CCCCCC2)c(Cl)cc1Cl	CHOP inhibitor 80
Cc1ccc(S(=O)(=O)N(C)CC(=O)NNC(=O)CCS(=O)(=O)c2ccccc2)cc1	none (no result: CHOP inhibitor)
CC[C@]12c3[nH]c4cc(CCC(=O)N(C)C)ccc4c3CCN1C(=O)[C@@H](CC(=O)NCc1cccc(C(F)(F)F)c1)C[C@@H]2C(=O)N1CCN(C(=O)C2CC2)CC1	none (no result: CHOP inhibitor, VLA-4 inh)
Nc1[nH]n(-c2ccccc2)c(=O)c1N=Nc1ccccc1[N+](=O)[O-]	none
O=C(O)[C@H](Cc1ccccc1)NC(=O)N1CCN(c2ccccc2)CC1	none
COCc1nc2ccccc2n1CCc1ccccc1	none (no result: CHOP inhibitor)
CCc1nc2c(cnn2-c2ccc(F)cc2)c(=O)n1-c1ccc(N2CCC(C)CC2)cc1	CHOP inhibitor 78.9
Cc1ccc(C(C(=O)NC2CCCC2)N2CCc3ccccc32)cc1 (centres undefined)	CHOP inhibitor 79.4
Cc1ccc(-c2nnc(SCC(=O)Nc3nc4c(s3)CCCC4)n2C)cc1	none
Cc1cc(=O)[nH]c(Nc2ccc(C(=O)OC(C)C)cc2)n1	CHOP inhibitor 70
Cc1sc2ncnc(SCC(=O)NCC(C)C)c2c1C	none
Cc1cc(S(=O)(=O)N2c3ccc(F)cc3CCC2C)ccc1-n1cnnn1 (centres undefined)	none (no result: CHOP inhibitor)
C=CCn1c(=O)c(C(=O)Nc2ccc(C)cc2)c(O)c2ccccc21	none (no result: CHOP inhibitor)
Cc1ccccc1C(=O)Nc1ccccc1N1CCCCC1	CHOP inhibitor 88
C=CCN1C(=O)CSc2ccc(C(=O)NCc3ccc(F)cc3)cc21	none (no result: CHOP inhibitor)
CCCn1c(N/N=C\C=C\c2ccccc2)nc2c1c(=O)[nH]c(=O)n2C	CHOP inhibitor 93
CN1CCN(c2ccc(NC(=O)CSc3nnnn3-c3ccccc3Cl)cc2)CC1	none (no result: CHOP inhibitor)
O=[N+]([O-])c1ccc2nc(-[n+]3c(-c4ccccc4)cc(-c4ccccc4)cc3-c3ccccc3)[nH]c2c1	none
Clc1cc(Br)ccc1OCCOCCOc1cccc2cccnc12	CHOP inhibitor 71
CCc1c(C)nc2ncnn2c1NCCc1ccc(Cl)cc1	CHOP inhibitor 71.3
O=C(Nc1ccccc1)Nc1snnc1C(=O)Nc1cccc(O)c1	CHOP inhibitor 78 (no result: VLA-4 inh)
Cc1ccc(CN2CCC(c3cc(-c4cccs4)n[nH]3)CC2)cc1	none
Cc1cccc(Nc2nc3c(s2)CCCC3)c1	none (no result: UPR XBP1 act, CHOP UPR activ)
COc1cccc(-n2nnnc2SCC(=O)N2CCCc3ccccc32)c1	CHOP inhibitor 70
O=C(COC(=O)c1cc(S(=O)(=O)N2CCOCC2)ccc1F)Nc1ccc(Cl)cn1	none (no result: CHOP inhibitor)
O=C(CSc1nnnn1-c1ccccc1)Nc1nsc(-c2ccccc2)n1	none
Nc1cc(-c2ccc(Br)cc2)nn1S(=O)(=O)c1ccccc1	CHOP inhibitor 72
C/C(=N\O)C(=O)OC1CC(C)CCC1C(C)C (centres undefined)	CHOP inhibitor 88.1
O=c1oc2cc(Br)ccc2n1CSC1=NCCS1	CHOP inhibitor 71
Cc1nc(NC(=O)/C=C/c2ccccc2)sc1C(=O)Nc1ccc(Cl)cc1	CHOP inhibitor 88.0
COc1ccc(NC(=S)Nc2cc(-c3ccccc3)[nH]n2)cc1Cl	CHOP inhibitor 78
CCCCCCCCNS(=O)(=O)CCNCc1ccccc1OC	none (no result: UPR XBP1 act, CHOP inhibitor, CHOP UPR activ, VLA-4 inh)
CCCc1nc2c(=O)n(C)c(=O)nc-2n(C)n1	Beta2AR agonist 80.0, CHOP inhibitor 104.4 (no result: UPR XBP1 act, CHOP UPR activ, VLA-4 inh)
C/C(=N\NC(=O)c1n[nH]c2c1CCC2)c1cccs1	CHOP inhibitor 85.7
Cc1cccc(N=Cc2[nH]c3ccc(Br)c(Cl)c3c2O)c1	CHOP inhibitor 89.6 (no result: UPR XBP1 act, CHOP UPR activ)
CSc1ccccc1NC(=O)c1cc(CC(C)C)on1	CHOP inhibitor 75
O=C(Nc1cccc(S(=O)(=O)Nc2ccc(Cl)cc2)c1)c1ccc(Cl)nc1	CHOP inhibitor 73
CC(=O)N1N=C(c2ccccc2O)CC1c1cccs1 (centres undefined)	none (no result: CHOP inhibitor)
C/C(=N\N=C1\NC(=O)C(CC(=O)Nc2ccc(Cl)cc2)S1)c1ccco1 (centres undefined)	none
O=C1CCCCCCC1Sc1ccccc1[N+](=O)[O-] (centres undefined)	CHOP inhibitor 83
CCC(C(=O)OCC(=O)Nc1cc(Cl)cc(Cl)c1)c1ccccc1 (centres undefined)	CHOP inhibitor 92
CCc1c(C)sc(NC(=O)c2ccco2)c1C#N	none (no result: CHOP inhibitor, VLA-4 inh)
CCN(CCNC(=O)C1CCN(Cc2nc(-c3ccc(Cl)cc3)oc2C)CC1)c1ccccc1	CHOP inhibitor 85
COc1cc(-c2nnc(SCC(=O)Nc3ccc(C(=O)O)cc3)o2)cc(OC)c1OC	none (no result: CHOP inhibitor)
COC(=O)c1cc(Nc2cc(C)c3c(O)cccc3n2)cc(C(=O)OC)c1	none
CCOC(=O)Cc1csc(NC(=O)NC2(C(F)(F)F)Oc3ccccc3O2)n1	CHOP inhibitor 92
CCOC(=O)c1sc(/N=C/c2ccc(O)cc2O)cc1C	CHOP inhibitor 94
CCOC(=O)C1CCCCN1C(=O)CCc1c(C)nc2cc(-c3ccccc3)nn2c1C (centres undefined)	CHOP inhibitor 73
CCCCCCCn1c(=O)c(C(=O)OC)c(N)c2ccccc21	CHOP inhibitor 72.8
c1ccc(CCNc2ncnc3c2nnn3Cc2ccccc2)cc1	CHOP inhibitor 89
CCOc1ccccc1NC(=O)c1nc(S(=O)(=O)Cc2cccc(C)c2)ncc1Cl	none (no result: CHOP inhibitor)
CCOc1ccc(NC(=S)NNc2ccnc3cc(Cl)ccc23)cc1	none
O=C(N/N=C/c1cccs1)c1n[nH]c2c1CCCC2	none
C=CS(=O)(=O)c1sc(Cl)c(N2CCOCC2)c1[N+](=O)[O-]	CHOP inhibitor 104 (no result: UPR XBP1 act, CHOP UPR activ, VLA-4 inh)
Cc1cnc(C(=O)N2CCCC(N3CCN(c4cccc(C(F)(F)F)c4)CC3)C2)cn1 (centres undefined)	none (no result: CHOP inhibitor)
O=C1C=C(Nc2ccccc2)c2ccccc2C1=O	none (no result: VLA-4 inh)
CC(C)(C)C1CCC(OC(=O)c2cncc(Br)c2)CC1 (centres undefined)	none
CS(=O)(=O)c1ccc(C(=O)OCC(=O)NC(=O)C2COc3ccccc3O2)cc1[N+](=O)[O-] (centres undefined)	none (no result: CHOP inhibitor)
Cc1[nH]n(-c2ccccc2)c(=O)c1N=Nc1cccc(Cl)c1	none (no result: CHOP inhibitor)
COc1cccc2c(Cl)c(CC=C(Cl)Cl)c(C)nc12	CHOP inhibitor 87
O=[N+]([O-])c1c(Nc2ccc(O)cc2)cc(Cl)c2nonc12	Beta2AR agonist 81 (no result: CHOP inhibitor)
COc1ccc(S(=O)(=O)N2CCN(C3CCCCCCC3)CC2)cc1	CHOP inhibitor 74.0!
